# Tests used:
# [1] = tested on: Endolysin (Enterobacteria phage T4), P00720 [L99A,M102H]; details: Tequatrovirus T4
# [2] = tested on: Endolysin (Enterobacteria phage T4), P00720 [L99A,M102H]; details: Tequatrovirus T4; remark: listed apart in the source
# [3] = tested on: Endolysin (Enterobacteria phage T4), P00720 [L99A,M102H]; assay: Binding affinity to Enterobacteria phage T4 lysozyme L99A/M102H double mutant expressed in Escherichia coli BL21(DE3) assessed as change in melting temperature at 0.5 mM at pH 5.4 by circular dichroism analysis; details: Tequatrovirus T4
# Procedure, shortened: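 T4 lysozyme L99A/M102H from pET-28 in E. coli BL21(DE3), purified on Ni-NTA, ≥95% pure. Thermal melts followed by CD at pH 5.4, at least in triplicate. Ligand added from DMSO to 0.5 mM final, 0.1% DMSO final, controls included. ΔCp set to 10.5 kJ mol⁻¹ K⁻¹. Binder cutoff is ΔTm ≥0.4 °C. ΔGmelt = ΔTm × ΔS, with ΔS = ΔH/Tm.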
# [4] = tested on: Endolysin (Enterobacteria phage T4), P00720 [L99A,M102H]; assay: Binding affinity to Enterobacteria phage T4 lysozyme L99A/M102H double mutant expressed in Escherichia coli BL21(DE3) assessed as change in melting temperature at 0.5 mM at pH 6.8 by circular dichroism analysis; details: Tequatrovirus T4
# Procedure, shortened: (§1)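 CD thermal unfolding at pH 6.8 of Ni-NTA-purified T4 lysozyme L99A/M102H expressed from pET-28 in E. coli BL21(DE3). Ligand added from DMSO to 0.5 or 1 mM final, 0.1% DMSO final in all samples and controls. ΔCp set to 8.1 kJ mol⁻¹ K⁻¹. ΔTm ≥0.4 °C scored as binding. ΔGmelt = ΔTm × ΔH/Tm.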
# [5] = tested on: Endolysin (Enterobacteria phage T4), P00720 [L99A,M102H]; assay: Binding affinity to Enterobacteria phage T4 lysozyme harboring L99A/M102H double mutant expressed in Escherichia coli BL21(DE3) assessed as change in melting temperature at 1 mM at pH 6.8 by circular dichroism analysis; details: Tequatrovirus T4
# Procedure, shortened: as §1
# [6] = tested on: Endolysin (Enterobacteria phage T4), P00720 [L99A,M102H]; details: Tequatrovirus T4; remark: listed apart in the source
# Endolysin = Endolysin (Enterobacteria phage T4, UniProt P00720, L99A/M102H); design: species or system Tequatrovirus T4
# [7] = tested on: Endolysin (Enterobacteria phage T4), P00720 [L99A,M102H]; details: Tequatrovirus T4; remark: listed apart in the source
Structure (SMILES),ΔTm [2] [°C],also measured
N#Cc1ccccc1O,,ΔTm [1]: 0.6 °C
OCc1ccc(Cl)c(Cl)c1,0.2,
OCCn1cccn1,0.3,
N#CNC#N,-0.6,
C#Cc1ccccc1N,,ΔTm [3]: 0.5 °C; ΔTm [4]: 0.5 °C
c1ccc2oncc2c1,0.2,
Cc1cc(C)[nH]n1,-0.3,ΔTm [5]: 1.4 °C
c1ccncc1,,ΔTm [5]: 0.1 °C
OCCS,,ΔTm [6]: 0 °C
CSc1ccc(F)cc1,0.4,
Nc1ncc(Cl)s1,1.1,
CC(=O)c1ccc(O)cc1,0.5,
O=Cc1cc(O)ccc1Br,,ΔTm [3]: 0.9 °C
Brc1c[nH]cn1,0.4,Kd (Endolysin): 317 µM
FC(F)(F)c1c[nH]cn1,1,
O=C(O)C(F)(F)F,,ΔTm [7]: -0.8 °C
C=CCc1ccccc1O [2-ALLYLPHENOL],,ΔTm [6]: 2.9 °C

Structure (SMILES),ΔTm [2] [°C],also measured
Oc1cc(C(F)(F)F)ccn1,0.1,
Nc1ccccc1,,ΔTm [3]: 0.2 °C; ΔTm [4]: 0.5 °C
OCc1cc(Cl)ccc1Cl,-0.1,
C=CSc1ccccc1,1,
Nc1cc(F)c(F)cc1Br,0.2,ΔTm [5]: 0.8 °C
CC(CO)c1ccccc1 (configuration not stated),0.1,
Cc1cc(C)n(CO)n1,-0.7,ΔTm [5]: 0.3 °C
Cc1cc(C(F)(F)F)n[nH]1,1.9,
CCc1cc(O)ccc1Cl,-0.9,
N#Cc1ccc([N+](=O)[O-])s1,0.2,
Clc1n[nH]c2ncccc12,,ΔTm [3]: 0.1 °C; ΔTm [4]: 1 °C
N#Cc1cc(Br)ccc1O,2.2,
O=[N+]([O-])c1ccc(O)cc1,5,ΔTm [5]: 4.5 °C
Nc1ccc(F)cc1Cl,-0.3,ΔTm [5]: 1.3 °C
OCc1cccc(Br)c1,-0.7,
C#CC(O)c1ccccc1 (configuration not stated),,ΔTm [7]: 2.2 °C
